Assay results from ChEMBL document CHEMBL2407075, “Sulphonamido-quinoxalines: search for anticancer agent” (Eur J Med Chem, 2013).

Tests used:
Type in all cases: functional
CAKI-1 [1] = assay: Growth inhibition of human CAKI-1 cells assessed as cell growth at 10^-4 M after 48 hrs by sulforhodamine B assay; conditions: CAKI-1, 48 h, read-out: Activity
Summary of the method: (§1)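 Five-dose NCI-60 run (0.01, 0.1, 1, 10 and 100 µM, as 10-fold dilutions from a DMSO stock made at 400× the top final level). Cells were grown in RPMI 1640 with 5% FBS and 2 mM glutamine and plated for 24 h. They were then exposed for 48 h at 37 °C and 5% CO2. TCA fixation was followed by SRB staining with A515 read-out. Percent growth was taken relative to time-zero and control plates.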

M14 [2] = assay: Growth inhibition of human M14 cells assessed as cell growth at 10^-4 M after 48 hrs by sulforhodamine B assay; conditions: M14, 48 h, read-out: Activity
Malme-3M [3] = assay: Growth inhibition of human MALME-3M cells assessed as cell growth at 10^-4 M after 48 hrs by sulforhodamine B assay; conditions: read-out: Activity
NCI-H23 [4] = assay: Growth inhibition of human NCI-H23 cells assessed as cell growth at 10^-4 M after 48 hrs by sulforhodamine B assay; conditions: NCI-H23, 48 h, read-out: Activity
MDA-MB-231 = assay: Growth inhibition of human MDA-MB-231 cells assessed as cell growth at 10^-5 M after 48 hrs by sulforhodamine B assay; conditions: MDA-MB-231, 48 h, read-out: Activity
Malme-3M [5] = assay: Growth inhibition of human MALME-3M cells assessed as cell growth at 10^-5 M after 48 hrs by sulforhodamine B assay; conditions: read-out: Activity
SF-539 = assay: Growth inhibition of human SF539 cells assessed as cell growth at 10^-5 M after 48 hrs by sulforhodamine B assay; conditions: SF-539, 48 h, read-out: Activity
SF-268 [6] = assay: Growth inhibition of human SF268 cells assessed as cell growth at 10^-5 M after 48 hrs by sulforhodamine B assay; conditions: SF-268, 48 h, read-out: Activity
SW-620 [7] = assay: Growth inhibition of human SW620 cells assessed as cell growth at 10^-5 M after 48 hrs by sulforhodamine B assay; conditions: SW-620, 48 h, read-out: Activity
786-0 = assay: Growth inhibition of human 786-0 cells assessed as cell growth at 10^-6 M after 48 hrs by sulforhodamine B assay; conditions: 786-0, 48 h, read-out: Activity; summary of the method: as §1
OVCAR-3 [8] = assay: Growth inhibition of human OVCAR3 cells assessed as cell growth at 10^-6 M after 48 hrs by sulforhodamine B assay; conditions: OVCAR-3, 48 h, read-out: Activity
IGROV-1 = assay: Growth inhibition of human IGROV1 cells assessed as cell growth at 10^-6 M after 48 hrs by sulforhodamine B assay; conditions: IGROV-1, 48 h, read-out: Activity
Summary of the method: (§2)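 Five-dose screen at NCI. Cells in RPMI 1640 with 5% FBS and 2 mM L-glutamine, seeded at 5000–40,000 cells/well and grown 24 h at 37 °C, 5% CO2 before dosing, with time-zero plates TCA-fixed. Drug diluted from DMSO stock to 0.01, 0.1, 1, 10 and 100 µM final, 48 h. Cells fixed with cold TCA (10% final), stained with 0.4% SRB and read at 515 nm. Percent growth from Tz, control and test absorbances; GI50, TGI and LC50 from dose-response curves.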

SNB-75 = assay: Growth inhibition of human SNB75 cells assessed as cell growth at 10^-6 M after 48 hrs by sulforhodamine B assay; conditions: SNB-75, 48 h, read-out: Activity
NCI-H460 = assay: Growth inhibition of human NCI-H460 cells assessed as cell growth at 10^-6 M after 48 hrs by sulforhodamine B assay; conditions: NCI-H460, 48 h, read-out: Activity
NCI-H23 [9] = assay: Growth inhibition of human NCI-H23 cells assessed as cell growth at 10^-6 M after 48 hrs by sulforhodamine B assay; conditions: NCI-H23, 48 h, read-out: Activity
HOP-62 = assay: Growth inhibition of human HOP62 cells assessed as cell growth at 10^-6 M after 48 hrs by sulforhodamine B assay; conditions: HOP-62, 48 h, read-out: Activity; summary of the method: as §2
RPMI-8226 = assay: Growth inhibition of human RPMI8226 cells assessed as cell growth at 10^-6 M after 48 hrs by sulforhodamine B assay; conditions: RPMI-8226, 48 h, read-out: Activity
MOLT-4 = assay: Growth inhibition of human MOLT4 cells assessed as cell growth at 10^-6 M after 48 hrs by sulforhodamine B assay; conditions: MOLT-4, 48 h, read-out: Activity
CAKI-1 [10] = assay: Growth inhibition of human CAKI-1 cells assessed as cell growth at 10^-7 M after 48 hrs by sulforhodamine B assay; conditions: CAKI-1, 48 h, read-out: Activity; summary of the method: as §1
SF-295 = assay: Growth inhibition of human SF295 cells assessed as cell growth at 10^-7 M after 48 hrs by sulforhodamine B assay; conditions: SF-295, 48 h, read-out: Activity
HT-29 [11] = assay: Growth inhibition of human HT-29 cells assessed as cell growth at 10^-7 M after 48 hrs by sulforhodamine B assay; conditions: HT-29, 48 h, read-out: Activity; summary of the method: as §2
[12] = Growth inhibition of human EKVX cells assessed as cell growth at 10^-7 M after 48 hrs by sulforhodamine B assay; conditions: read-out: Activity; summary of the method: as §2
UO-31 = assay: Growth inhibition of human UO31 cells assessed as cell growth at 10^-8 M after 48 hrs by sulforhodamine B assay; conditions: UO-31, 48 h, read-out: Activity
M14 [13] = assay: Growth inhibition of human M14 cells assessed as cell growth at 10^-8 M after 48 hrs by sulforhodamine B assay; conditions: M14, 48 h, read-out: Activity
HT-29 [14] = assay: Growth inhibition of human HT-29 cells assessed as cell growth at 10^-8 M after 48 hrs by sulforhodamine B assay; conditions: HT-29, 48 h, read-out: Activity; summary of the method: as §2
[15] = Growth inhibition of human HCC2998 cells assessed as cell growth at 10^-8 M after 48 hrs by sulforhodamine B assay; conditions: HCC 2998, 48 h, read-out: Activity; summary of the method: as §2
ACHN = assay: Growth inhibition of human ACHN cells after 48 hrs by sulforhodamine B assay; conditions: for CC50: read-out: LC50 (the source's name)
Summary of the method: (§3)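 Adherent cells in RPMI 1640 with 5% FBS and 2 mM L-glutamine were plated at 5000–40,000 cells/well and grown 24 h. Five concentrations (0.01–100 µM, DMSO stock) were added for 48 h at 37 °C. Cells were fixed with cold TCA (10% final) and stained with SRB, read at 515 nm. GI50 came from log concentration–growth curves against time-zero and control plates.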

OVCAR-3 [16] = assay: Growth inhibition of human OVCAR3 cells after 48 hrs by sulforhodamine B assay; conditions: OVCAR-3, 48 h; for CC50: read-out: LC50 (the source's name); summary of the method: as §3
SK-MEL-28 = assay: Growth inhibition of human SK-MEL-28 cells after 48 hrs by sulforhodamine B assay; conditions: SK-MEL-28, 48 h; for CC50: read-out: LC50 (the source's name); summary of the method: as §3
SF-268 [17] = assay: Growth inhibition of human SF268 cells after 48 hrs by sulforhodamine B assay; conditions: SF-268, 48 h; for CC50: read-out: LC50 (the source's name); summary of the method: as §3
SW-620 [18] = assay: Growth inhibition of human SW620 cells after 48 hrs by sulforhodamine B assay; conditions: SW-620, 48 h; for CC50: read-out: LC50 (the source's name); summary of the method: as §3

## O=S(=O)(Nc1ccc(Cl)cc1)c1ccc2nc(-c3ccccc3)c(-c3ccccc3)nc2c1
CAKI-1 [1]
  growth at 100 µM: 65%
M14 [2]
  growth at 100 µM: 77%
Malme-3M [3]
  growth at 100 µM: 108%
NCI-H23 [4]
  growth at 100 µM: 72%
MDA-MB-231
  growth at 10 µM: -78%
Malme-3M [5]
  growth at 10 µM: -43%
SF-539
  growth at 10 µM: 5%
SF-268 [6]
  growth at 10 µM: 27%
SW-620 [7]
  growth at 10 µM: 14%
786-0
  growth at 1 µM: 93%
OVCAR-3 [8]
  growth at 1 µM: 94%
IGROV-1
  growth at 1 µM: 93%
SNB-75
  growth at 1 µM: 69%
NCI-H460
  growth at 1 µM: 94%
NCI-H23 [9]
  growth at 1 µM: 85%
HOP-62
  growth at 1 µM: 105%
RPMI-8226
  growth at 1 µM: 68%
MOLT-4
  growth at 1 µM: 86%
CAKI-1 [10]
  growth at 0.1 µM: 88%
SF-295
  growth at 0.1 µM: 90%
HT-29 [11]
  growth at 0.1 µM: 100%
[12]
  growth at 0.1 µM: 100%
UO-31
  growth at 0.01 µM: 87%
M14 [13]
  growth at 0.01 µM: 95%
HT-29 [14]
  growth at 0.01 µM: 100%
[15]
  growth at 0.01 µM: 99%
ACHN
  TGI: > 100 µM
  CC50: > 100 µM
OVCAR-3 [16]
  CC50: > 100 µM
SK-MEL-28
  TGI: > 100 µM
  CC50: > 100 µM
SF-268 [17]
  TGI: > 100 µM
  CC50: > 100 µM
SW-620 [18]
  TGI: > 100 µM
  CC50: > 100 µM

## O=S(=O)(Nc1ccccn1)c1ccc2nc(-c3ccccc3)c(-c3ccccc3)nc2c1
CAKI-1 [1]
  growth at 100 µM: 73%
M14 [2]
  growth at 100 µM: 69%
Malme-3M [3]
  growth at 100 µM: 97%
NCI-H23 [4]
  growth at 100 µM: 42%
MDA-MB-231
  growth at 10 µM: -60%
Malme-3M [5]
  growth at 10 µM: -40%
SF-539
  growth at 10 µM: 7%
SF-268 [6]
  growth at 10 µM: 27%
SW-620 [7]
  growth at 10 µM: 14%
786-0
  growth at 1 µM: 96%
OVCAR-3 [8]
  growth at 1 µM: 92%
IGROV-1
  growth at 1 µM: 102%
SNB-75
  growth at 1 µM: 75%
NCI-H460
  growth at 1 µM: 94%
NCI-H23 [9]
  growth at 1 µM: 79%
HOP-62
  growth at 1 µM: 115%
RPMI-8226
  growth at 1 µM: 55%
MOLT-4
  growth at 1 µM: 80%
CAKI-1 [10]
  growth at 0.1 µM: 93%
SF-295
  growth at 0.1 µM: 91%
HT-29 [11]
  growth at 0.1 µM: 97%
[12]
  growth at 0.1 µM: 99%
UO-31
  growth at 0.01 µM: 88%
M14 [13]
  growth at 0.01 µM: 96%
HT-29 [14]
  growth at 0.01 µM: 102%
[15]
  growth at 0.01 µM: 99%
ACHN
  TGI: > 100 µM
  CC50: > 100 µM
OVCAR-3 [16]
  GI50: 2.17 µM
  CC50: > 100 µM
SK-MEL-28
  TGI: > 100 µM
  CC50: > 100 µM
SF-268 [17]
  TGI: > 100 µM
  CC50: > 100 µM
SW-620 [18]
  TGI: > 100 µM
  CC50: > 100 µM
